ChEMBL document CHEMBL4732148 (Eur J Med Chem, 2021)
Calls of active or inactive are those of the source. No cut-off for these calls is given here.

Assays:
Hepatitis C virus [1] = assay: Antiviral activity against HCV infected in human Huh-7 cells assessed as reduction in viral replication at 25 to 1000 nM measured after 48 hrs in presence of cytidine by luciferase reporter gene assay; assay type: functional, organism-based; conditions: Hepacivirus hominis, dose 25-1000 nM
Summary of the method: (§1)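 Huh7 cells carrying an HCV luciferase replicon, grown in DMEM with 10% FBS and G418. Cells treated 48 h continuously with compound at 25–1,000 nM, either alone or together with 50 µM cytidine or 2′-deoxycytidine. Luciferase activity read in lysates. Three biological replicates, SD.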

[2] = Stability in pH 8 aqueous buffer assessed as parent compound remaining at 200 uM measured after 4 hrs by UV spectrophotometry; assay type: physicochemical; conditions: read-out: Stabilty
Summary of the method: (§2)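 Compound diluted to […] in aqueous buffers at pH 1.0, 2.0, 4.0, 6.0 or 8.0 and held 4 h at 40 °C. Intact prodrug separated by reverse-phase HPLC. 260 nm peak area after incubation compared with untreated prodrug, giving % remaining.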

Hepatitis C virus [3] = assay: Antiviral activity against HCV infected in human Huh-7 cells assessed as reduction in viral replication preincubated for 2 hrs followed by replacement with fresh culture medium and measured after 46 hrs by luciferase reporter gene assay; assay type: functional, organism-based, Hepacivirus hominis
Summary of the method: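 HCV luciferase-replicon Huh7 cells were seeded at 10,000 cells/well and allowed 24 h to attach. Three biological replicates were exposed to graded compound in DMEM/10% FBS/0.5% DMSO for 2 h only, then the medium was replaced with fresh growth medium for 46 h at 37 °C.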

Hepatitis C virus [4] = assay: Antiviral activity against HCV infected in human Huh-7 cells assessed as reduction in viral replication measured after 48 hrs by luciferase reporter gene assay; assay type: functional, organism-based, Hepacivirus hominis; conditions: Huh-7, 48 h
Summary of the method: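 Replicon-bearing Huh7 cells seeded at 10,000/well and allowed to attach for 24 h at 37 °C. Triplicate biological wells then treated 48 h with compound in DMEM, 10% FBS, 0.5% DMSO final. Bright-Glo luminescence expressed relative to untreated cells. IC50 from a four-parameter logistic fit.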

[5] = Stability in pH 2 aqueous buffer assessed as parent compound remaining at 200 uM measured after 4 hrs by UV spectrophotometry; assay type: physicochemical; conditions: read-out: Stabilty; summary of the method: as §2
Hepatitis C virus [6] = assay: Antiviral activity against HCV infected in human Huh-7 cells assessed as reduction in viral replication at 500 nM measured within 6 hrs by luciferase reporter gene assay; assay type: functional, Hepacivirus hominis; design: scale not given: the % may be the effect or the level left; conditions: time hrs <=6
Summary of the method: (§3)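 Huh7 luciferase replicon cells treated with 500 nM compound or mock for up to 48 h. Cells were lysed at various times and the lysates snap-frozen in liquid nitrogen. All lysates were then assayed for luciferase together.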

[7] = Stability in pH 4 aqueous buffer assessed as parent compound remaining at 200 uM measured after 4 hrs by UV spectrophotometry; assay type: physicochemical; conditions: read-out: Stabilty; summary of the method: as §2
[8] = Toxicity in human Huh-7 cells assessed as reduction in cell viability measured after 96 hrs by celltiter-glo assay; assay type: cell-based; conditions: read-out: TC50
[9] = Cytotoxicity against human MCF7 cells assessed as reduction in cell viability measured after 96 hrs by celltiter-glo assay; assay type: cell-based; conditions: read-out: TC50
[10] = Cytotoxicity against human BXPC-3 cells assessed as reduction in cell viability measured after 96 hrs by celltiter-glo assay; assay type: cell-based; conditions: read-out: TC50
[11] = Stability in pH 6 aqueous buffer assessed as parent compound remaining at 200 uM measured after 4 hrs by UV spectrophotometry; assay type: physicochemical; conditions: read-out: Stabilty; summary of the method: as §2
Hepatitis C virus [12] = assay: Antiviral activity against HCV infected in human Huh-7 cells assessed as reduction in viral replication at 25 to 1000 nM measured after 48 hrs in presence of deoxycytidine by luciferase reporter gene assay; assay type: functional, organism-based; conditions: Hepacivirus hominis, dose 25-1000 nM; summary of the method: as §1
[13] = Stability in pH 1 aqueous buffer assessed as parent compound remaining at 200 uM measured after 4 hrs by UV spectrophotometry; assay type: physicochemical; conditions: read-out: Stabilty; summary of the method: as §2
[14] = Cytotoxicity against human Huh-7 cells assessed as reduction in cell viability measured after 48 hrs in presence of ENT1 inhibitor NBTI […]; assay type: cell-based; conditions: with NBTI (ENT1 inhibitor; concentration not stated), read-out: TC50
HepG2 = assay: Cytotoxicity against human HepG2 cells assessed as reduction in cell viability measured after 96 hrs by celltiter-glo assay; assay type: functional; conditions: read-out: TC50 (the source's name)
[15] = Cytotoxicity against HEK293 cells assessed as reduction in cell viability measured after 96 hrs by celltiter-glo assay; assay type: cell-based; conditions: human, read-out: TC50
[16] = Ratio of IC50 for antiviral activity against HCV infected in human Huh-7 cells in presence of esterase inhibitor bis-p-nitrophenyl phosphate to antiviral activity against HCV infected in human Huh-7 cells in absence of esterase inhibitor bis-p-nitrophenyl phosphate; assay type: functional, Hepacivirus hominis
Hepatitis C virus [17] = assay: Antiviral activity against HCV infected in human Huh-7 cells assessed as reduction in viral replication at 500 nM measured after 36 hrs by luciferase reporter gene assay; assay type: functional, organism-based; conditions: Hepacivirus hominis; summary of the method: as §3
[18] = Ratio of gemcitabine TC50 to test compound TC50 for cytotoxicity against human BXPC-3 cells assessed as reduction in cell viability; assay type: cell-based
Hepatitis C virus [19] = assay: Antiviral activity against HCV infected in human Huh-7 cells assessed as reduction in viral replication at 500 nM measured after 48 hrs by luciferase reporter gene assay; assay type: functional, organism-based; conditions: Hepacivirus hominis; summary of the method: as §3
Hepatitis C virus [20] = assay: Synergistic antiviral activity against HCV infected in human Huh-7 cells assessed as reduction in viral replication measured after 48 hrs in presence of NS5A inhibitor daclatasvir. by luciferase reporter gene assay; assay type: functional, organism-based; conditions: Hepacivirus hominis
Summary of the method: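 Replicon Huh7 cells treated 48 h with compound across 0.001–10,000 nM, each series at a fixed daclatasvir level from 0.005–0.025 nM. Luciferase read as above. A, B and C from the fits gave compound IC50 at each daclatasvir concentration, and these were plotted on an isobologram.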

Hepatitis C virus [21] = assay: Synergistic antiviral activity against HCV infected in human Huh-7 cells assessed as reduction in viral replication measured after 48 hrs in presence of NS5B inhibitor PSI-6130. by luciferase reporter gene assay; assay type: functional, organism-based; conditions: Hepacivirus hominis
[22] = Cytotoxicity against human Huh-7 cells assessed as reduction in cell viability measured after 48 hrs by celltiter-glo assay; assay type: cell-based; conditions: read-out: TC50
[23] = Ratio of gemcitabine TC50 to test compound TC50 for cytotoxicity against human MCF7 cells assessed as reduction in cell viability; assay type: cell-based
Hepatitis C virus [24] = assay: Antiviral activity against HCV infected in human Huh-7 cells assessed as reduction in viral replication measured after 48 hrs in presence of esterase inhibitor bis-p-nitrophenyl phosphate by luciferase reporter gene assay; assay type: functional, organism-based, Hepacivirus hominis; conditions: Huh-7, 48 h
[25] = Ratio of IC50 for antiviral activity against HCV infected in human Huh-7 cells in presence of human carboxylesterase 1/2 inhibitor benzil to antiviral activity against HCV infected in human Huh-7 cells in absence of human carboxyesterases1/2 inhibitor benzil; assay type: functional, Hepacivirus hominis
[26] = Prodrug conversion assessed as human carboxylesterase 1/2-mediated gemcitabine release measured after 1 hr by HPLC analysis; assay type: ADME
Hepatitis C virus [27] = assay: Antiviral activity against HCV infected in human Huh-7 cells assessed as reduction in viral replication at 500 nM measured after 24 to 30 hrs by luciferase reporter gene assay; assay type: functional, Hepacivirus hominis; design: scale not given: the % may be the effect or the level left; conditions: time 24-30 hrs; summary of the method: as §3
Hepatitis C virus [28] = assay: Antiviral activity against HCV infected in human Huh-7 cells assessed as reduction in viral replication measured after 48 hrs in presence of human carboxylesterase 1/2 inhibitor benzil by luciferase reporter gene assay; assay type: functional, organism-based, Hepacivirus hominis; conditions: Huh-7, 48 h
Summary of the method: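 Huh7 cells carrying an HCV luciferase-reporter replicon, grown with 10% FBS and G418, were seeded at 10,000 cells/well and left 24 h to attach. Three biological replicates were treated with graded compound in DMEM/10% FBS/0.5% DMSO with benzil present, for 48 h at 37 °C. Bright-Glo luciferase was read, and IC50 came from a four-parameter logistic fit.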

Hepatitis C virus [29] = assay: Ratio of IC50 for antiviral activity against HCV infected in human Huh-7 cells assessed as reduction in viral replication preincubated for 2 hrs followed by replacement with fresh culture medium and measured after 46 hrs by luciferase reporter gene assay to IC50 for antiviral activity against HCV infected in human Huh-7 cells assessed as reduction in viral replication measured after 48 hrs by …; assay type: functional, Hepacivirus hominis

Structure (SMILES) | Activity (Hepatitis C virus [1]) | remaining at 4 h, 200 µM [2] | IC50 (Hepatitis C virus [3]) | IC50 (Hepatitis C virus [4]) | remaining at 4 h, 200 µM [5] | remaining at 4 h, 200 µM [7] | CC50 at 96 h [8] | CC50 at 96 h [9] | CC50 at 96 h [10] | remaining at 4 h, 200 µM [11] | Activity (Hepatitis C virus [12]) | remaining at 4 h, 200 µM [13] | CC50 at 48 h [14] | CC50 (HepG2) | CC50 at 96 h [15] | further results
Nc1ccn([C@@H]2O[C@H](CO)[C@@H](O)C2(F)F)c(=O)n1 [GEMCITABINE] | inactive | 100% | 170 nM | 58 nM | 88% | 98% | 3400 nM | 67 nM | 2.9 nM | 100% | inactive | 79% | > 500000 nM | 310 nM | 560 nM | Activity (Hepatitis C virus [6]): 50%
COc1cc(C(=O)Nc2ccn([C@@H]3O[C@H](CO)[C@@H](O)C3(F)F)c(=O)n2)cc(OC)c1OC | inactive | 82.7% | 2800 nM | 49.3 nM | 87% | 98.6% | 5100 nM | 570 nM | 1800 nM | 99.5% | inactive | 86% | 398000 nM | 1700 nM | 1300 nM | Ratio IC50 [16]: 1.6; Activity (Hepatitis C virus [17]): Active; selectivity ratio [18]: ≤ 620; Activity (Hepatitis C virus [19]): Active; Activity (Hepatitis C virus [20]): Active; Activity (Hepatitis C virus [21]): Active; CC50 at 48 h [22]: 490000 nM; selectivity ratio [23]: ≤ 24; IC50 (Hepatitis C virus [24]): 81 nM; Ratio IC50 [25]: 2.5; Drug metabolism [26]: Metabolite_Detected; Activity (Hepatitis C virus [27]): 50%; IC50 (Hepatitis C virus [28]): 125 nM; Ratio IC50 (Hepatitis C virus [29]): 56
